Measurements: ChEMBL document CHEMBL1135776, “Benzo- and cyclohexanomazindol analogues as potential inhibitors of the cocaine binding site at the dopamine transporter” (J Med Chem, 2002)

Legend:
[1] = (§1) Ratio of the IC50 value of Mazindol to that in guinea pig was determined; type: functional
[2] = Ratio of the IC50 against DAT in rat striatal membranes to that of guinea pig striatal membranes.; type: cell membranes; details: Membrane
[3] = test system: HEK hDAT; experiment: Ratio of the IC50 against DAT in HEK hDAT cells to that of rat striatal membranes.; type: cell membranes; details: Membrane
[4] = molecular target: Sodium-dependent serotonin transporter (Homo sapiens, UniProt P31645); experiment: Inhibition of [125I]- RTI -55 binding at the Serotonin transporter sites on HEK-hSERT cells; type: cell-based
Method in brief: (§2)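 Membranes from HEK293 cells expressing hDAT, hSERT or hNET (about 10–15 μg protein) preincubated 10 min with compound in Krebs-HEPES pH 7.4 containing pargyline, tropolone and ascorbate. Then [125I]RTI-55 (40–80 pM final) added, 90 min at 25 °C, filtration. […] Duplicates, two or three experiments; IC50 converted to Ki by Cheng-Prusoff.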

[5] = molecular target: T1, Sodium-dependent dopamine transporter (Homo sapiens, UniProt Q01959); experiment: as §1; type: functional; details: Cavia porcellus; target entry is the homologue from another species
[6] = molecular target: T2, Sodium-dependent noradrenaline transporter (Homo sapiens, UniProt P23975); experiment: Inhibition of [125I]- RTI -55 binding at the Norepinephrine transporter sites on HEK-hNET cells; type: cell-based; method in brief: as §2
[7] = test system: HEK293; experiment: Ability to block the uptake of [3H]- 5- HT(serotonin) in HEK-hSERT cells; type: functional, cell-based; details: Homo sapiens
[8] = test system: HEK hDAT; experiment: Ratio of the IC50 against DAT in HEK hDAT cells to that of guinea pig striatal membranes.; type: cell-based
[9] = molecular target: Monoamine transporters; serotonin & dopamine (Homo sapiens) (UniProt P31645+Q01959); experiment: Selectivity ratio as ratio of IC50 value against SERT to that of DAT; type: protein assay
[10] = test system: HEK293; experiment: Ability to block the uptake of [3H]- DA(dopamine) in HEK-hDAT cells; type: functional, cell-based; details: Homo sapiens
[11] = test system: HEK293; experiment: Ability to block the uptake of [3H]NE (norepinephrine) in HEK-hNET cells; type: functional, cell-based; details: Homo sapiens
[12] = Discrimination ratio against NET as ratio of IC50 to that of Ki uptake to NET.; type: functional
Method in brief: (§3)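 Ratio of uptake IC50 in transporter-expressing HEK293 cells to [125I]RTI-55 binding Ki at the same human transporter (DAT, SERT or NET). Both were measured in this work: uptake with 20 nM [3H]amine for 10 min at 25 °C, binding for 90 min at 25 °C.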

[13] = molecular target: Monoamine transporters; Norepinephrine & dopamine (Homo sapiens) (UniProt Q01959+P23975); experiment: Selectivity ratio as ratio of IC50 value against NET to that of DAT; type: protein assay
[14] = Discrimination ratio against SERT as ratio of IC50 to that of Ki uptake to SERT.; type: functional; method in brief: as §3
[15] = molecular target: T1, Sodium-dependent dopamine transporter; experiment: Inhibition of [125I]- RTI -55 binding at the Dopamine transporter sites on HEK-hDAT cells; type: cell-based
Method in brief: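 Membranes from HEK293 cells expressing hDAT, hSERT or hNET (about 10–15 μg protein) preincubated 10 min with compound in Krebs-HEPES pH 7.4 containing pargyline, tropolone and ascorbate. Duplicates, two or three experiments; IC50 converted to Ki by Cheng-Prusoff.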

[16] = Discrimination ratio against DAT as ratio of IC50 to that of Ki uptake to DAT.; type: functional; method in brief: as §3
[17] = molecular target: T2, Sodium-dependent noradrenaline transporter; experiment: Displacement of [125I]RTI-55 from human Norepinephrine transporter expressed in HEK cells; type: cell-based, HEK293
Method in brief: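 Membranes from HEK293 cells expressing hNET, about 10–15 μg protein per tube. Compounds diluted from 10 mM DMSO stock, preincubated 10 min, then 40–80 pM [125I]RTI-55 added, 90 min at 25 °C in Krebs-HEPES pH 7.4. […] GF/C filtration; two or three experiments in duplicate; IC50 converted to Ki by Cheng-Prusoff.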

[18] = molecular target: Sodium-dependent dopamine transporter (Rattus norvegicus, UniProt P23977); experiment: Ability to displace [3H]WIN-35428 from dopamine transporter on rat striatal membrane.
Method in brief: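 Rat (male Sprague–Dawley, 200–225 g) striatal membranes in modified Krebs-HEPES pH 7.4; 2.5 mg tissue (wet weight) per tube with 1.5 nM [3H]WIN 35,428. Membranes preincubated 5 min with test compound, then incubated 60 min on ice. Nonspecific binding defined with 0.1 mM cocaine. Filtration over BSA-soaked GF/B filters, scintillation counting; triplicate samples.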

Monoamine transporters; Norepinephrine & dopamine (Homo sapiens), sequence (P23975 whole entry, looked up): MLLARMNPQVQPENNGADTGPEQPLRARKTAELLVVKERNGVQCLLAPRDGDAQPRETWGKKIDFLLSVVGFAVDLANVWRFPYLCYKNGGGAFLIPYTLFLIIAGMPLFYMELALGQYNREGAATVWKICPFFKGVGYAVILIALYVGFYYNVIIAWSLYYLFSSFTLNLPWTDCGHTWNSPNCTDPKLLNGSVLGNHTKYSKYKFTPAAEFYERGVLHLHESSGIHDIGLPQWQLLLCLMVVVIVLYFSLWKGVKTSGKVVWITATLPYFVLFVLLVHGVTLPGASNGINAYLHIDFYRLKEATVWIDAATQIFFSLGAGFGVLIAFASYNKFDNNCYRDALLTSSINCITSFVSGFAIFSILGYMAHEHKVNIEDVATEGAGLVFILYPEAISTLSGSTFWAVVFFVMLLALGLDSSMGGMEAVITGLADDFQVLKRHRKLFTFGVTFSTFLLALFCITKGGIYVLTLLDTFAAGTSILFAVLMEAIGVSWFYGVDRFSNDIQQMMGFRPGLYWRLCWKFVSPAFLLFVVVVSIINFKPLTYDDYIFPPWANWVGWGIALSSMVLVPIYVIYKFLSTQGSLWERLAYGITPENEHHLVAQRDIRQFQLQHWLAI
Monoamine transporters; Norepinephrine & dopamine (Homo sapiens), sequence (Q01959 whole entry, looked up): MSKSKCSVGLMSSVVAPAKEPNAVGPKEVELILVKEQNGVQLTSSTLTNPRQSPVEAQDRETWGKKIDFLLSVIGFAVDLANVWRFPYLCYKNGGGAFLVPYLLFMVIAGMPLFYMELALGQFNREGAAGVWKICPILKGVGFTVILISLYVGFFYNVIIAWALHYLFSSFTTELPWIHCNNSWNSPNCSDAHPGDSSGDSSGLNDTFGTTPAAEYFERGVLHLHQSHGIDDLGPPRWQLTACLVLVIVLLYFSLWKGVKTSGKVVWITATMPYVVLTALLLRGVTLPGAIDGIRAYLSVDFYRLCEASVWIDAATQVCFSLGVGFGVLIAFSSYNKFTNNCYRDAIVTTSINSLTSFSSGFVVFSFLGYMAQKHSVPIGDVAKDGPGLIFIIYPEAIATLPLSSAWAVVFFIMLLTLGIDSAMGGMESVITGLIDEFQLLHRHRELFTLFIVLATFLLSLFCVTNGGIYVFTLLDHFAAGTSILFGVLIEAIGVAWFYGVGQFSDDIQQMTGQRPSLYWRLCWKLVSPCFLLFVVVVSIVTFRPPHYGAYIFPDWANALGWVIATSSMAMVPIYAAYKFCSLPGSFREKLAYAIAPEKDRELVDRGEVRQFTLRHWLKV
T2 sequence (P23975 whole entry): as the sequence (P23975 whole entry, looked up) above
Sodium-dependent serotonin transporter, sequence (P31645 whole entry): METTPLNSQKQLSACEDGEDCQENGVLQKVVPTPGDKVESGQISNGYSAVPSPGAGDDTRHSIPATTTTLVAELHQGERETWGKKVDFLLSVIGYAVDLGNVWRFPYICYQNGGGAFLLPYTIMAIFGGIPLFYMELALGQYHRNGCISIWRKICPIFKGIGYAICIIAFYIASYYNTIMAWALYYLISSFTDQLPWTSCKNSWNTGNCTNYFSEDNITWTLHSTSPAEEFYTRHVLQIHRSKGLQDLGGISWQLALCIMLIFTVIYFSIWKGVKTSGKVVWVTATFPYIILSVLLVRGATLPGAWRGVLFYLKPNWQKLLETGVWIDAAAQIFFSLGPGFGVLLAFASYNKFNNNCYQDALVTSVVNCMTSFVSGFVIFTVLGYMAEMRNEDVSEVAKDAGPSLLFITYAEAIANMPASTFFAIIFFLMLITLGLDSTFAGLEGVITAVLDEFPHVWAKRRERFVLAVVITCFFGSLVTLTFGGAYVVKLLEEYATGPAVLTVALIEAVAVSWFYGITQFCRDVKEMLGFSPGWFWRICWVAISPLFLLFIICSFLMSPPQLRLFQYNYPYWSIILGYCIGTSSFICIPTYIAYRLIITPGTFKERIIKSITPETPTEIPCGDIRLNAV
Monoamine transporters; serotonin & dopamine (Homo sapiens), sequence (P31645 whole entry, looked up): as the sequence (P31645 whole entry) above
Monoamine transporters; serotonin & dopamine (Homo sapiens), sequence (Q01959 whole entry, looked up): as the sequence (Q01959 whole entry, looked up) above
T1 sequence (Q01959 whole entry): as the sequence (Q01959 whole entry, looked up) above
Sodium-dependent dopamine transporter (Rattus norvegicus, UniProt P23977), sequence (P23977 whole entry): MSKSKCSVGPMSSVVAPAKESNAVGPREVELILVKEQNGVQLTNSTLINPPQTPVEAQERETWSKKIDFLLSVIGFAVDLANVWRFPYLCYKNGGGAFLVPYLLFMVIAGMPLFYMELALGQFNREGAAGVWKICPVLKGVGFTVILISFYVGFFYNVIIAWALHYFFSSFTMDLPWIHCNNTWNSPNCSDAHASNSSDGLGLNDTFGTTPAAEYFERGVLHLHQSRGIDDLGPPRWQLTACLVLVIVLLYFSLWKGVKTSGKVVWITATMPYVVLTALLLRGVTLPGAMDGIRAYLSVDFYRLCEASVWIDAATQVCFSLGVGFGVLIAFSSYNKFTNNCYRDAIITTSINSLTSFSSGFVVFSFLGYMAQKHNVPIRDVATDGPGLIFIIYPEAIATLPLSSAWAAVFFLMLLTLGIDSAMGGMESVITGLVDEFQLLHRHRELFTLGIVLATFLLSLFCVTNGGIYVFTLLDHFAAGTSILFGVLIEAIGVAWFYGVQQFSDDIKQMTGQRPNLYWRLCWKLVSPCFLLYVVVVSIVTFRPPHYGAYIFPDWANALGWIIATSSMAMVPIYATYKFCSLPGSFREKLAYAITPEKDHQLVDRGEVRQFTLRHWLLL

| Compound | Ki [4] | Ratio [5] | Ki [6] | IC50 [7] | Ratio [9] | IC50 [10] | IC50 [11] | Ratio [12] | Ratio [13] | Ratio [14] | Ki [15] | Ratio [16] | other results |
| --- | --- | --- | --- | --- | --- | --- | --- | --- | --- | --- | --- | --- | --- |
| OC1(c2ccc(Cl)cc2)c2c(c3ccccc3c3ccccc23)C2=NCCN21 (stereo not drawn) |  |  |  |  |  |  |  |  |  |  |  |  | Ratio [1]: <0.02 |
| OC1(c2ccc(Cl)cc2)c2ccc3ccccc3c2C2=NCCCN21 (stereo not drawn) | 5.5 nM | 20.3 | 5.3 nM | 700 nM | 2.8 | 366 nM | 53 nM | 10 | 2.6 | 127 | 2.01 nM | 182 | Ratio [2]: 17.8; Ratio [3]: 0.05; Ratio [8]: 1 |
| OC1(c2ccc(Cl)cc2)c2ccccc2C2=N[C@@H]3CCCC[C@@H]3N21 (stereo partly drawn) |  | 5.1 |  |  |  |  |  |  |  |  |  |  |  |
| OC1(c2ccc(Cl)cc2)c2ccccc2C2=Nc3ccccc3CN21 (stereo not drawn) |  | < 0.02 |  |  |  |  |  |  |  |  |  |  |  |
| OC1(c2ccc(Cl)cc2)c2ccc3ccccc3c2C2=N[C@H]3CCCC[C@@H]3N21 (mixture of isomers) |  | < 0.02 |  |  |  |  |  |  |  |  |  |  |  |
| OC1(c2ccc(Cl)cc2)c2ccccc2C2=NCCCN21 (stereo not drawn) | 39 nM | 10.1 |  | 53 nM | 22.9 | 3.7 nM | 4.9 nM | 0.3 | 10.7 | 1.4 | 1.7 nM | 2.2 | Ki [17]: 18.2 nM |
| OC1(c2ccc3ccccc3c2)c2ccccc2C2=NCCN21 (stereo not drawn) | 2.3 nM | 10.4 | 11 nM | 1.8 nM | 0.05 | 66 nM | 4.5 nM | 0.4 | 0.24 | 0.8 | 45 nM | 1.5 | Ratio [2]: 5.7; Ratio [3]: 1.9; Ratio [8]: 11 |
| OC1(c2cccc3ccccc23)c2ccccc2C2=NCCN21 (stereo not drawn) |  | 0.02 |  |  |  |  |  |  |  |  |  |  |  |
| OC1(c2ccc3ccccc3c2)c2c(c3ccccc3c3ccccc23)C2=NCCN21 (stereo not drawn) |  |  |  |  |  |  |  |  |  |  |  |  | Ratio [1]: <0.02 |
| OC1(c2ccc(Cl)cc2)c2ccccc2C2=NCCN21 (stereo not drawn) [MAZINDOL] | 50 nM |  | 18 nM | 94 nM |  |  | 4.9 nM |  |  |  |  |  |  |
| OC1(c2ccc3c(c2)CCCC3)c2ccccc2C2=NCCN21 (stereo not drawn) |  | < 0.02 |  |  |  |  |  |  |  |  |  |  |  |
| OC1(c2ccc(Cl)cc2)c2ccccc2C2=NCc3ccccc3CN21 (stereo not drawn) |  | < 0.02 |  |  |  |  |  |  |  |  |  |  |  |
| OC1(c2ccc(Cl)cc2)c2ccc3ccccc3c2C2=NCCN21 (stereo not drawn) | 224 nM | 4 | 33.4 nM | 3210 nM | 8.2 | 85 nM | 13 nM | 0.4 | 1.2 | 14.3 | 27.2 nM | 3.2 | Ratio [2]: 1.5; Ratio [3]: 1.7; Ratio [8]: 2.6 |
| OC1(c2ccc3ccccc3c2)c2ccc3ccccc3c2C2=NCCN21 (stereo not drawn) | 11 nM | 13 | 5.2 nM | 370 nM | 3.9 | 880 nM | 38 nM | 7 | 1.9 | 34 | 2.83 nM | 311 | Ratio [2]: 11.6; Ratio [3]: 0.07; Ratio [8]: 0.9 |
| OC1(c2ccc(Cl)cc2)c2ccccc2C2=N[C@H]3CCCC[C@@H]3N21 (stereo partly drawn) | 600 nM | 15.8 | 690 nM | > 10000 nM | 3.9 | 63 nM | 323 nM | 0.5 | 4.1 | > 17 | 152 nM | 0.4 | Ratio [2]: 12.7; Ratio [3]: 4.4; IC50 [18]: 34.2 nM; Ratio [8]: 56.3 |
| OC1(c2ccc(Cl)cc2)c2cc3ccccc3cc2C2=NCCN21 (stereo not drawn) |  | 1.3 |  |  |  |  |  |  |  |  |  |  |  |
| OC1(c2ccc(Cl)cc2)c2ccccc2-c2nc3ccccc3n21 (stereo not drawn) |  | < 0.02 |  |  |  |  |  |  |  |  |  |  |  |
| OC1(c2ccc(Cl)cc2)c2c(ccc3ccccc23)C2=NCCN21 (stereo not drawn) |  | 0.2 |  |  |  |  |  |  |  |  |  |  |  |
